The values that follow come from ChEMBL document CHEMBL4513216, “Probing the Open Global Health Chemical Diversity Library for Multistage-Active Starting Points for Next-Generation Antimalarials” (ACS Infect Dis, 2020).

The data set is described as follows: Toxicity liver stage against HepG2, at 10uM. In kind it is cell-based. The arrangement: test concentration 10 uM, cell line HepG2-A16-CD81EGFP. To be noted: human, HepG2-A16-CD81EGFP cells; read-out: INHIBITION
The procedure, abridged:
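Uninfected HepG2-A16-CD81EGFP cells, 3 × 10^3 per well, 1536-well, plated on prespotted compound at 10 μM final, parasite-free screening media added to match infected plates; puromycin 10 μM positive, DMSO 0.5% negative; run in parallel with 48 h PbLuc assay at 37 °C, 5% CO2; viability by CellTiter-Glo luminescence, normalized to controls.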
`Cn1c(=O)oc2cc(S(=O)(=O)N3CCC(c4ccccc4)C3)c(Cl)cc21` (stereo unspecified): the cytotoxicity at 10 µM amounted to 12.4%.
In the case of `CCOC(=O)CN1C(=O)CN(S(C)(=O)=O)CCC(OC)c2ccccc21` (stereo unspecified), the cytotoxicity at 10 µM came out at 1.5%.
Under `COc1ccc2c(ccn2CC(=O)NC[C@@H]2CCCN3CCCC[C@H]23)c1` stands -4.56%.
Under `COc1ccccc1OCC(=O)N1CCC[C@]2(C[C@@H](OC)CO2)C1` stands 1.04%; under `Cc1cccc(-c2nccnc2C2CCN(C)CC2)c1C`, 2.14%.
Under `Cc1nc(-c2ccc(F)cc2)cc(C2CCNCC2)n1` stands 8.1%; under `CCCN1C[C@H](NC(=O)c2ccccc2F)[C@@H](c2ccc(OC)cc2)C1`, -41.8%.
As to `N[C@@H]1CCC[C@@H](Oc2ccc(F)cc2Oc2ccccc2)[C@@H]1O`, the cytotoxicity at 10 µM was -7.39%.
Under `Cc1ncsc1-c1nnc(C2CCN(Cc3cccc(F)c3F)CC2)o1` stands -15.8%.
Under `Cc1ccc(CCN2CCCC23Cc2ccccc2CNC3=O)cc1` (stereo unspecified) stands 7.41%.
For `CCc1cc2c(N3CCCC(c4cc(C(N)=O)[nH]n4)C3)ncnc2s1` (stereo unspecified), the cytotoxicity at 10 µM amounted to 3.25%.
Regarding `CCSCCOC(=O)CCCc1ccc2c(c1)CC(=O)N2`, the cytotoxicity at 10 µM was determined as 6.34%.
Under `Cc1ccc(C(=O)N2CCOCC2C(N)=O)c(F)c1` (stereo unspecified) stands 3.72%; under `CC(C)N(CC(=O)Nc1cccc(C#N)c1)C1CC1`, -7.16%; under `Cc1occc1C(=O)NCC(=O)NCCCOc1ccc(F)cc1`, -45.1%.
Under `CC(C)n1cc(CN2CCCN(C(=O)C3(C)CCOCC3)CC2)cn1` stands -48.2%; under `Cc1cccc(S(=O)(=O)NC(=O)CN(C)Cc2ccccc2)c1`, -14.3%.
Under `O=C(NCCNC1CCN(c2nccs2)CC1)c1cccs1` stands 5.73%; under `O=C(Cc1cccs1)NCC1(O)CCSC1` (stereo unspecified), -9.66%; under `CC1CCN(CC2CCCN(C(=O)Nc3ccccn3)C2)CC1` (stereo unspecified), -9.85%.
Turning to `Cc1ccc(NCCNC(=O)C2Cc3cc(C)c(C)cc3O2)nn1` (stereo unspecified), the cytotoxicity at 10 µM came out at 3.34%.
Under `CC(C)COCCC(=O)NCc1cn2cc(Br)ccc2n1` stands 4.26%.
Under `COc1ncccc1C(=O)N1CCCC(n2ccnc2C)C1` (stereo unspecified) stands -7.41%.
Under `Cc1c(C(N)=O)sc2nc(C(F)(F)F)ccc12` stands -3.33%; under `CC(CCNC(=O)NCCc1ccc(S(N)(=O)=O)cc1)c1ccccc1` (stereo unspecified), -17.4%.
For `N#Cc1cccc(OCC(=O)N(Cc2ccsc2)C2CC2)c1`, the cytotoxicity at 10 µM is -50.2%.
Under `O=C(NC1CCN(c2ncccn2)CC1)c1cc2c(cc1O)CCCC2` stands 8%.
Consider `COc1cc(CN(C)Cc2cccnc2)c(SC)cc1OC`, for which the cytotoxicity at 10 µM worked out at 2.3%.
Under `CCC(C(=O)Nc1ccc2cn(CC)nc2c1)N1CCCC1=O` (stereo unspecified) stands -46.7%; under `CO[C@H]1CN(C(=O)OC(C)(C)C)CC1NCc1cccn1C` (stereo partly specified), -44%; under `CN1CC(C(=O)NCc2cccnc2OCc2ccccc2)CC1=O` (stereo unspecified), 4.44%.
Under `Cc1cc(NC(=O)C(C)N2CCN(c3ccc(C#N)cc3F)CC2)no1` (stereo unspecified) stands 6.16%; under `COc1cccc(CSCC(=O)NCc2cccnc2)c1`, -46.3%.
Under `Fc1cc(CNCc2ccc3c(c2)CCO3)ccc1N1CCOCC1` stands -7.24%.
For `Cc1ccc(CNCC2Cn3nncc3CO2)s1` (stereo unspecified), the cytotoxicity at 10 µM is -99.4%.
Under `NC(=O)N1CCC2(CC1)CN(c1ccsc1)C(=O)CO2` stands 10.7%; under `O=C1[C@@H]2CCN(Cc3ccncc3)C[C@@H]2OCCN1c1ccccc1`, -1.06%.
Under `C[C@H](O)CNc1cc(-c2ccncc2)ncn1` stands -11.1%.
Under `CCN1CC(C(=O)N2CCc3cc(C(N)=O)n(C)c3C2)CCC1=O` (stereo unspecified) stands -44.6%; under `CC(C)c1nnc2n1CCN(Cc1ccc3c(c1)OCO3)CC2`, 1.67%.
Regarding `O=C(C1CCOCC1)N1CCOC(CC2CCCCC2)C1` (stereo unspecified), the cytotoxicity at 10 µM was -5.56%.
On to `Cc1cc(C)c2c(c1)C(CC(=O)O)C(=O)N2` (stereo unspecified), for which the cytotoxicity at 10 µM amounted to 7.16%.
Under `CCNC(=O)[C@@H]1C[C@@H](NC(=O)c2cc(C)on2)CN1Cc1ccccn1` stands -6.78%; under `CCOC(=O)N[C@H]1C[C@@H](C(=O)NCCc2cccc(Cl)c2)N(C)C1`, -3.79%.
Under `Cc1ccc([C@@H]2CN(S(=O)(=O)Cc3ccccc3)C[C@H]2N(C)C)cc1` stands -2.85%.
With `CN(C)c1nc(NCCCN2CCc3ccccc32)ncc1F`, the cytotoxicity at 10 µM worked out at 27.3%.
Under `CSCc1nc(CNC(=O)c2cnn(C(C)C)c2)cs1` stands 1.98%.
Under `CC(C)N(C(=O)c1ccccc1-c1nc2c([nH]1)CCNC2)C(C)C` stands -45%.
Under `O=C1CN(Cc2cn(CC3CCCN(C4CCSCC4)C3)nn2)CCN1` (stereo unspecified) stands -49.3%; under `CCc1nc(CNc2cc(C)nc(-c3cccnc3)n2)cs1`, -63.6%.
`CC(C)n1ccnc1CNC(=O)c1cccc(CCC(C)(C)O)c1`: the cytotoxicity at 10 µM is -36.4%.
In the case of `COc1cc(N2CCCC(c3nccn3Cc3ccncc3)C2)ncn1` (stereo unspecified), the cytotoxicity at 10 µM was -6.82%.
Under `CC(C)CN1CCc2[nH]cnc2C12CCN(C(=O)c1ccccn1)CC2` stands -11.6%; under `CC(C)[C@H]1CN(C2Cc3ccccc3C2)C[C@@H]1NS(=O)(=O)N(C)C`, 1.52%.
Take `CCCc1cc(C(=O)N2C[C@H](O)[C@@H](N3CCCC3)C2)ccn1`: the cytotoxicity at 10 µM was determined as 5.92%.
Under `Oc1ccc(-c2c(-c3ccccc3)ncn2C2CCNC2)cc1` (stereo unspecified) stands -45.3%; under `COc1cccc(C(=O)N2CCN(C(=O)CCn3ccnc3)CC2)c1`, 10.3%; under `CC(C)n1ccnc1CN1CCCN(C(=O)c2cscn2)CC1`, -1.63%.
Under `CN(Cc1nc2ccccc2o1)CC1CCCN1c1cccnn1` (stereo unspecified) stands -9.45%; under `Cc1cn2c(n1)CCC(NC(=O)CCC(F)(F)F)C2` (stereo unspecified), -9.12%.
Consider `Cc1ccc(CNC(c2ccccc2)c2nccn2C)cc1C` (stereo unspecified), for which the cytotoxicity at 10 µM is 0.323%.
Under `Cn1nccc1CNC(=O)Nc1cc(C(F)(F)F)c[nH]c1=O` stands 1.04%; under `CC(C)(C)CC(=O)NCCn1nc(C2CCNC2)c2cccnc21` (stereo unspecified), -0.00173%.
Under `O=C1CC[C@H]2[C@H](CCN2C(=O)C2CCOC2)N1Cc1ccncc1` (stereo partly specified) stands 6.67%.
Under `Cc1ccc(CN2CCC3(C2)C(=O)N(CC2CC2)c2ccccc23)s1` (stereo unspecified) stands 13.4%; under `CCCN1CCC(c2nc3ccc(-c4ccccc4)cn3n2)CC1`, -129%; under `CN1[C@H](Cn2cncn2)C[C@@H]2CN(Cc3ccsc3)CC[C@@H]21`, -118%.
Turning to `Cc1ccc(CN2CCn3c(CNC(=O)c4cccn4C)cnc3C2)s1`, the cytotoxicity at 10 µM turned out to be 1.82%.
Under `Cn1nc(CN2CCCC2)c2c1CN(c1cnccn1)CC2` stands -95.3%; under `COCCN1CCC12CCN(C(=O)c1ccc(C)nc1)C2` (stereo unspecified), -102%.
In the case of `Cc1ccc(CN2CC[C@H]3OCC[C@@]3(COCC(=O)N(C)C)C2)s1`, the cytotoxicity at 10 µM is -97.8%.
